Most compounds without a hit are left out; they make up all but 1.5% or so of the library.
Dynein cargo inh – blocks dynein driven cargo transport along microtubules. z-score, hits read low. actives 0.47% (n = 220,000). 3617.4 mouse cells, GR-EGFP nuclear translocation imaging; test concentration mostly 20 µM; stimulated with dexamethasone, 1 µM; active compounds read low. AID 1381;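 active = plate z-score of nuclear minus cytoplasmic receptor signal below a set negative limit, without overly bright fluorescence or cell loss, cut at about -3.5 in these data, passing the limit was not always enough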;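 also: z-score of nuclear minus cytoplasmic ring GR-EGFP intensity difference per well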
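Buffer or medium: tet-free medium with charcoal-stripped serum / Also added: dexamethasone agonist, 1.0 µM final, for 30 min / Timing: induction 48 h, compound 1 h, agonist 30 min / Measured by: high-content fluorescence imaging after fixation / Read-out: nuclear-to-cytoplasmic GR-EGFP distribution per well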
Rad51 HR inh – Rad51 (human) homologous recombination inhibition; inhibition, % at 10 µM; AID 1385; hRad51 DNA strand exchange, fluorescence dequenching; Q06609; actives 0.085% (n = 200,000);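 active = inhibition above 40% at the single screening dose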
Target sequence (Q06609 whole entry, looked up): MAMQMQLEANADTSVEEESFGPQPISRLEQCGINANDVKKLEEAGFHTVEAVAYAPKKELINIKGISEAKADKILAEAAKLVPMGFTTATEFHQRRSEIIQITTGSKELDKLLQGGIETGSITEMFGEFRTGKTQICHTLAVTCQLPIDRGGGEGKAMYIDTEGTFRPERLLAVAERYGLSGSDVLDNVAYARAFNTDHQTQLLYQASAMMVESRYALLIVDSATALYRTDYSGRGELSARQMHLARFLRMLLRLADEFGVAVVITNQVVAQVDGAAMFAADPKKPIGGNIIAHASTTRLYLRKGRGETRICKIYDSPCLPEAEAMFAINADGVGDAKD
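Material: human Rad51–ssDNA filaments; Probe or stimulus: labelled 47-mer dsDNA for strand exchange; Doses: single 10 µM dose; Incubation: 37 °C 15-min filament assembly, 30-min compound preincubation, 15-min exchange; Technique: FRET fluorescence dequenching, excitation 485 nm, emission 520 nm; Measure: Fluorescence-based percent inhibition, control- and blank-normalised; Benchmarks: plate control and blank wells.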
Tb hexokinase – blocks Trypanosoma brucei hexokinase 1 activity; inhibition, % at 10 µM; recombinant TbHK1, G6PDH-coupled NADH A340; AID 1430; actives 0.11% (n = 220,000);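 active = inhibition of 50% or more in the single-dose primary screen; inactive = inhibition below 50%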
bCat nuc transl – modulators of beta-catenin nuclear translocation; HeLa beta-catenin nuclear translocation, immunofluorescence imaging; actives 0.3% (n = 190,000); nuclear translocation activity, % at 5 µM;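 active = nuclear translocation activity above 50% at 5 µM, with a well cell count of 50 or more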;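 also: per-cell ratio of nuclear to cytoplasmic median beta-catenin stain intensity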
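Test system: HeLa cells, endogenous beta-catenin; Compound: single 5 µM dose plus 0.02–20 µM confirmation series; Times: compound exposure 24 h at 37°C; Signal: fluorescence imaging of beta-catenin antibody stain plus DAPI; Read-out: % activation, nuclear-to-cytoplasmic median beta-catenin signal ratio per cell.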
MT stabilizer – microtubule stabilization, imaging screen; AID 2205; actives 0.83% (n = 200,000); % tubulin-high responders, % at 10 µM; HeLa tubulin immunostaining HCS, 24 h; share of cells brighter than vehicle mean+2SD;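 active = plate Z-score above 3 for both tubulin-high and condensed-nucleus cell shares, with cell loss under 80%, at 10 µM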;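 also: anti alpha tubulin signal scored within the nucleus-defined area of each cell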
Hits are given with their value; i = inactive; ? = inconclusive; nt = no result given.

SMILES | Dynein cargo inh | Rad51 HR inh | Tb hexokinase | bCat nuc transl | MT stabilizer
O=C(Nc1cccc(S(=O)(=O)NC2=NCCCCC2)c1)C1COc2ccccc2O1 (stereo unspecified) | i | i | i | i | i
Cc1cnn(C(=S)NCCc2ccccc2)c1 | i | i | i | nt | i
O=C(O)/C=C/c1ccc([N+](=O)[O-])o1 | i | i | i | i | i
COc1ccccc1C(=O)N1CCN(c2cccc(C(F)(F)F)c2)CC1 | i | nt | i | 88 | 35
Cc1cc(O)c(C(C[N+](=O)[O-])c2ccc(Cl)cc2)c(=O)o1 (stereo unspecified) | i | i | i | i | i
COC(=O)COc1cccc2c(=O)n(CC(=O)NCc3ccc(F)cc3)ccc12 | i | i | i | i | 20
CCN(c1ccccc1)S(=O)(=O)c1ccc(F)cc1 | i | i | i | i | i
Cc1cc(C(=O)CCl)c(C)n1CCc1ccc(F)cc1 | i | i | i | i | i
O=C(CCc1ccccc1)N1CCN(c2ccc(Cl)cc2)CC1 | i | i | i | i | i
CCOc1ccc(C(=O)c2cc([N+](=O)[O-])ccc2N2CCOCC2)cc1 | i | nt | i | i | 14.9
COc1ccc2c(C)cc(SCC#N)nc2c1 | i | i | i | i | i
CCn1c2ccccc2c2cc(/C=N/NC(=O)c3ccccc3)ccc21 | i | i | i | i | 20
NNC(=O)c1[nH]c2ccc(Br)cc2c1-c1ccccc1 | i | i | i | i | nt
CC(C)CCNC(=O)CCCc1ccccc1 | i | i | i | i | i
O=C(Nc1ccc(NC(=S)NC(=O)C(c2ccccc2)c2ccccc2)cc1)c1ccccc1 | i | i | i | nt | 40
O=S(=O)(c1ccc(Cl)c(Cl)c1)c1snnc1-c1ccccc1 | -4 | i | i | i | i
COc1ccccc1N1CCN(C(=O)c2ccc(Cl)c(S(=O)(=O)NCc3ccco3)c2)CC1 | i | i | i | 129 | 50
Cc1ccc(C(=O)C(C(=O)/C=C/c2ccccc2)=C2SCCCS2)cc1 | -4.5 | i | i | ? | i
CCCCNC(=S)NNC(=O)C12CC3CC(CC(C3)C1)C2 | i | 106 | i | i | i
O=C(NNC(=O)c1ccccc1[N+](=O)[O-])Nc1ccc(Cl)cc1 | i | i | i | i | i
COc1ccc(/C(N)=N/OC(=O)Cc2ccccc2[N+](=O)[O-])cc1 | i | i | i | i | i
Brc1ccc2c(c1)C(c1cccnc1)=NNC(c1cccs1)=N2 | i | nt | i | i | 18
CCOc1ccc(NC(=O)c2cc3c(C)nc4ccccc4c3o2)cc1 | i | i | i | 126 | 17
O=C(Cc1coc2ccc3ccccc3c12)N1CCCC1 | i | i | i | nt | i
N/C(=N\OC(=O)CCCc1ccccc1)c1ccc([N+](=O)[O-])cc1 | i | nt | i | i | i
SMILES | Dynein cargo inh | Rad51 HR inh | Tb hexokinase | bCat nuc transl | MT stabilizer
O=C1NC2c3ccccc3C(=O)N2c2c1cnn2-c1ccccc1 (stereo unspecified) | i | i | i | i | 11
CCCN(CCC)C(=O)Nc1cc(Cl)ccc1OC | i | nt | i | i | nt
COc1ccccc1OCC(=O)Sc1ccc(C)cc1 | i | i | i | i | i
Nc1nn(-c2ccccc2)c(N)c1N=Nc1ccc2c(c1)OCO2 | i | i | i | 78 | 25
Cc1ccc(C(=O)NN(C)c2nc3ccccc3nc2C(F)(F)F)cc1 | i | i | i | i | 41
COc1ccc(N2CCN(C(=O)c3c(-c4ccccc4)noc3C)CC2)cc1 | i | i | i | i | i
Cc1[nH]nc2c1C(=O)CC(C)(C)C2 | i | i | i | i | i
CCCC(NS(=O)(=O)c1ccc(C)cc1)C(=O)O (stereo unspecified) | i | i | i | nt | i
CCNc1nc(OC)nc(SCC(=O)Nc2ccccc2)n1 | i | i | i | i | 13
Cc1ccc(C)c(C2NC(=O)c3ccccc3N2)c1 (stereo unspecified) | i | nt | i | 64 | nt
COc1ccc(CN(CCC(c2ccccc2)c2ccco2)C(=O)c2ccco2)cc1 (stereo unspecified) | i | i | i | i | i
C=CCOC(=O)C1=C(C)NC(SC)=C(C#N)C1c1cccs1 (stereo unspecified) | i | i | i | i | 38
Cc1onc(-c2c(Cl)cccc2Cl)c1C(=O)N1CCN(c2ncccn2)CC1 | i | i | i | i | i
CCN1/C(=C/c2ccc3cc(C)ccc3[n+]2CC)Sc2ccccc21 | -5.15 | i | i | i | 68.5
COc1cc(C2C3=C(Nc4ncnn42)c2ccccc2CC3)cc(OC)c1OC (stereo unspecified) | i | i | i | 135 | 18
COc1ccc(S(=O)(=O)NC(C)C(=O)Nc2ccccc2C(F)(F)F)cc1 (stereo unspecified) | i | 94 | i | i | i
CCOC(=O)c1c(C)nc2sc(C(=O)Nc3ccc(C(C)=O)cc3)c(N)c2c1-c1ccc(OC)cc1 | i | i | i | i | i
COc1cccc(N2CCN(Cc3nc4scc(-c5ccccc5)c4c(=O)[nH]3)CC2)c1 | i | i | i | i | 15
COc1ccc(NC(=O)CSc2cc(C)ccc2C)cn1 | i | i | i | i | i
Cc1cc(NC(=O)COC(=O)c2ccc(S(=O)(=O)N3CCCc4ccccc43)cc2)no1 | i | i | i | 70 | 35
Cc1ccc(NC2=C/C(=N/S(=O)(=O)c3cccs3)c3ccccc3C2=O)cc1C | i | nt | i | i | i
C=CCOC(=O)CCCC(=O)NC1CCCCC1 | i | nt | i | i | i
CCOC(=O)C1CCCN(C(=O)c2sc3nc(-c4ccc(F)cc4)cn3c2C)C1 (stereo unspecified) | i | nt | i | i | i
CNC(=O)c1nnn(Cc2ccccc2)c1NC(=O)C(F)(F)F | i | i | i | nt | i
Cc1ccc(-n2nnnc2-c2cccc(C)c2)cc1 | i | i | i | i | i
SMILES | Dynein cargo inh | Rad51 HR inh | Tb hexokinase | bCat nuc transl | MT stabilizer
COc1ccc(C2C3=C(Nc4ncnn42)c2ccccc2CCC3)cc1 (stereo unspecified) | i | i | i | i | i
O=C(N/N=C/c1ccccc1Cl)c1[nH]c2ccc(Br)cc2c1-c1ccccc1 | i | i | i | 94 | i
Cc1cc(O)c(C2=Nc3ccccc3SC(c3ccc(Cl)cc3)C2)c(=O)o1 (stereo unspecified) | i | i | i | i | i
COc1ccc(NC(=O)/C(C#N)=C\c2cc(C)n(-c3ccc4c(c3)OCO4)c2C)cc1 | i | i | i | nt | 24
O=C(N/N=C/c1ccc2c(c1)OCO2)C1COc2ccccc2O1 (stereo unspecified) | i | i | i | i | 41
CC1=C(C(=O)OCc2ccc3c(c2)OCO3)C(c2ccc(F)cc2)NC(=O)N1 (stereo unspecified) | i | i | i | i | 15
Cc1ccc2nc3c(cc2c1)CN(Cc1ccco1)C(=NCC1CCCO1)S3 (stereo unspecified) | i | i | i | i | i
COc1ccc(S(=O)(=O)Nc2cc([N+](=O)[O-])ccc2OC)cc1 | i | i | i | i | 28
